≈ marks a conversion by molar mass, not a printed value.
How the values were obtained:
[1] = system: Mycobacterium tuberculosis; experiment: Antimycobacterial activity against Mycobacterium tuberculosis H37Rv by agar dilution method; format: functional
In short: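 Agar dilution MIC on Middlebrook 7H11 agar with OADC, following the NCCLS-recommended approach, run in duplicate. The MDR clinical isolate was resistant to isoniazid, rifampicin, ethambutol and ofloxacin.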

[2] = system: Mycolicibacterium smegmatis; experiment: Antimycobacterial activity against Mycobacterium smegmatis MC2 by agar dilution method; format: functional
In short: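 Agar dilution in Middlebrook 7H11 agar with OADC, run along NCCLS-recommended lines; M. smegmatis ATCC 14468 (MC2); MIC determined in duplicate.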

Vero = experiment: Cytotoxicity against african green monkey Vero cells after 72 hrs by MTT assay; format: cell-based; conditions: Chlorocebus sabaeus
In short: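 Mammalian Vero cells exposed to compounds at 62.5 µg/ml for 72 h; viability read by cellular conversion of MTT to formazan (Cell Titer 96 non-radioactive proliferation assay).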

[3] = target: DNA gyrase subunit B (Mycobacterium smegmatis (strain ATCC 700084 / mc(2)155), UniProt A0QNE0); experiment: Inhibition of Mycobacterium smegmatis MC2 DNA gyrase GyrB ATPase supercoiling activity; set-up: species or system Mycolicibacterium smegmatis
Sequence of DNA gyrase subunit B (Mycobacterium smegmatis (strain ATCC 700084 / mc(2)155), UniProt A0QNE0) (A0QNE0 whole entry): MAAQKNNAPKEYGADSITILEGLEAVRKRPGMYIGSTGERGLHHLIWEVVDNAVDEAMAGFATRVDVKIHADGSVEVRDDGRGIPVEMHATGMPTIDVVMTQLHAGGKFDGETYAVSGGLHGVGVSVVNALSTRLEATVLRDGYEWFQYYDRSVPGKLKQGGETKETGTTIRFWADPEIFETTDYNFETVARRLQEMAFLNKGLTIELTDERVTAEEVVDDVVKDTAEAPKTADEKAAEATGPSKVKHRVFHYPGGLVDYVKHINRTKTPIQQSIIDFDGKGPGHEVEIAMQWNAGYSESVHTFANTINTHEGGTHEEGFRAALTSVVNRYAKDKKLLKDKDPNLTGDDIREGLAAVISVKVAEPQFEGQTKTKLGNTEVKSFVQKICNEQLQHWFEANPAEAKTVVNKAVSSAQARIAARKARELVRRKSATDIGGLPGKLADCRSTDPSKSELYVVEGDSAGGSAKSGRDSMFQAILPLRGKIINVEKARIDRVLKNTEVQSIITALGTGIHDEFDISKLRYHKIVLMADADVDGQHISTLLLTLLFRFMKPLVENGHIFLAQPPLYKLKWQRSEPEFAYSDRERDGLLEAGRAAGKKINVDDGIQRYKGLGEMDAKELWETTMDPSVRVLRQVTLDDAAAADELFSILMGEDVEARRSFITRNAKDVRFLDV
In short: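 Gyrase purified from M. smegmatis MC2 cells; compounds in DMSO pre-incubated with enzyme, then 400 ng relaxed pUC18 added in 35 mM Tris-HCl pH 7.5, 5 mM MgCl2, 25 mM K glutamate, 2 mM spermidine, 2 mM ATP, BSA, tRNA, 5% glycerol; 30 min; heat-stopped 65 °C 15 min; agarose gel, ethidium bromide staining; ciprofloxacin 10 µg/ml and 5% DMSO controls.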

Mus musculus [4] = experiment: Phototoxicity in Swiss albino mouse assessed as erythema incidence at 140 mg/kg, po after 24 hrs of irradiation; format: organism-based; set-up: dose 140 mg/kg, route oral; conditions: in vivo
In short: (§1)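 Female Swiss albino mice (~2 months, 20-25 g), fasted ≥18 h, single 140 mg/kg oral gavage dose; groups of 6 (compound, lomefloxacin HCl 140 mg/kg, 0.5% carboxymethylcellulose vehicle 10 ml/kg); UV irradiation 4 h (~18 J/cm²) right after dosing; both ears scored for erythema, oedema, thickness pre-dose, at end of irradiation, and ~24-96 h; thickness given as mean of both ears ± SEM.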

Mus musculus [5] = experiment: Phototoxicity in Swiss albino mouse assessed as ear thickness at 140 mg/kg, po after 72 hrs of irradiation; format: organism-based; set-up: dose 140 mg/kg, route oral; conditions: in vivo; in short: as §1
Mus musculus [6] = experiment: Phototoxicity in Swiss albino mouse assessed as ear thickness at 140 mg/kg, po after 4 hrs of irradiation; format: organism-based; set-up: dose 140 mg/kg, route oral; conditions: in vivo; in short: as §1
Mus musculus [7] = experiment: Phototoxicity in Swiss albino mouse assessed as erythema incidence at 140 mg/kg, po after 96 hrs of irradiation; format: organism-based; set-up: dose 140 mg/kg, route oral; conditions: in vivo; in short: as §1
Mus musculus [8] = experiment: Phototoxicity in Swiss albino mouse assessed as ear thickness at 140 mg/kg, po after 24 hrs of irradiation; format: organism-based; set-up: dose 140 mg/kg, route oral; conditions: in vivo; in short: as §1
Mus musculus [9] = experiment: Phototoxicity in Swiss albino mouse assessed as ear thickness at 140 mg/kg, po after 96 hrs of irradiation; format: organism-based; set-up: dose 140 mg/kg, route oral; conditions: in vivo; in short: as §1
Mus musculus [10] = experiment: (§2) Phototoxicity in Swiss albino mouse assessed as erythema incidence at 140 mg/kg, po after 48 hrs of irradiation; format: organism-based; set-up: dose 140 mg/kg, route oral; conditions: in vivo; in short: as §1
Mus musculus [11] = experiment: as §2; format: organism-based; set-up: dose 140 mg/kg, route oral; conditions: in vivo; in short: as §1; remark: listed apart in the source
Mus musculus [12] = experiment: Phototoxicity in Swiss albino mouse assessed as ear thickness at 140 mg/kg, po after 48 hrs of irradiation; format: organism-based; set-up: dose 140 mg/kg, route oral; conditions: in vivo; in short: as §1
Mus musculus [13] = experiment: Phototoxicity in Swiss albino mouse assessed as erythema incidence at 140 mg/kg, po after 4 hrs of irradiation; format: organism-based; set-up: dose 140 mg/kg, route oral; conditions: in vivo; in short: as §1
[14] = system: Mycobacterium tuberculosis; experiment: Antimycobacterial activity against Mycobacterium tuberculosis ATCC 35801 infected in CD1 mouse assessed as bacterial load in spleen at 50 mg/kg, ip after 10 days; format: functional; conditions: route intraperitoneal
In short: (§3)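 Female CD-1 mice, 6 weeks old, six per group, infected IV via caudal vein with ~10⁷ viable organisms. Intraperitoneal treatment started 10 days after inoculation and ran 10 days. At 35 days post-infection, spleens and right lungs were homogenised and serially 10-fold diluted onto 7H10 agar, incubated 4 weeks at 37 °C in ambient air. CFU compared with vehicle-treated controls.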

[15] = system: Mycobacterium tuberculosis; experiment: Antimycobacterial activity against Mycobacterium tuberculosis ATCC 35801 infected in CD1 mouse assessed as bacterial load in lungs at 50 mg/kg, ip after 10 days; format: functional; conditions: route intraperitoneal; in short: as §3
[16] = system: Mycobacterium tuberculosis; experiment: Antimycobacterial activity against Mycobacterium tuberculosis ATCC 35801 infected in CD1 mouse assessed as bacterial load in spleen at 25 mg/kg, ip after 10 days; format: functional; conditions: route intraperitoneal; in short: as §3
[17] = system: Mycobacterium tuberculosis; experiment: Antimycobacterial activity against Mycobacterium tuberculosis ATCC 35801 infected in CD1 mouse assessed as bacterial load in lungs at 25 mg/kg, ip after 10 days; format: functional; conditions: route intraperitoneal; in short: as §3

SMILES | MIC [1] [µM] | MIC [2] [µM] | IC50 (Vero) [µM] | also measured
COc1c(N2CCC(O)(c3ccc(Cl)cc3)CC2)c(F)cc2c(=O)c(C(=O)O)cn(C3CC3)c12 | 6.43 (≈ 3.13 µg/mL) | 12.8 (≈ 6.25 µg/mL) | – | –
COc1c(N2CCSCC2)c(F)cc2c(=O)c(C(=O)O)cn(C3CC3)c12 | 2.06 (≈ 0.78 µg/mL) | 4.12 (≈ 1.56 µg/mL) | 165 | –
COc1c(N2CC(C)OC(C)C2)c(F)cc2c(=O)c(C(=O)O)cn(C3CC3)c12 (centres undefined) | 3.99 (≈ 1.56 µg/mL) | 16 (≈ 6.25 µg/mL) | 160 | –
COc1c(N2CCN(C(=O)C3COc4ccccc4O3)CC2)c(F)c([N+](=O)[O-])c2c(=O)c(C(=O)O)cn(C3CC3)c12 (centres undefined) | 1.37 (≈ 0.779 µg/mL) | 2.74 (≈ 1.56 µg/mL) | 110 | IC50 [3]: > 87.9 µM
COc1c(N2CCN(C)C(c3ccccc3)C2)c(F)cc2c(=O)c(C(=O)O)cn(C3CC3)c12 (centres undefined) | 13.8 (≈ 6.25 µg/mL) | 27.7 (≈ 12.5 µg/mL) | – | –
COc1c(N2CCc3ccccc3C2C(=O)NC(C)(C)C)c(F)cc2c(=O)c(C(=O)O)cn(C3CC3)c12 (centres undefined) | 12.3 (≈ 6.25 µg/mL) | 49.3 (≈ 25 µg/mL) | – | –
COc1c(N2COCC2(C)C)c(F)c([N+](=O)[O-])c2c(=O)c(C(=O)O)cn(C3CC3)c12 | 1.85 (≈ 0.78 µg/mL) | 3.7 (≈ 1.56 µg/mL) | 148 | –
COc1c(N2COCC2(C)C)c(F)cc2c(=O)c(C(=O)O)cn(C3CC3)c12 | 4.14 (≈ 1.56 µg/mL) | 16.6 (≈ 6.25 µg/mL) | 166 | –
COc1c(N2CCC(N3CCCCC3)CC2)c(F)cc2c(=O)c(C(=O)O)cn(C3CC3)c12 | 7.06 (≈ 3.13 µg/mL) | 14.1 (≈ 6.25 µg/mL) | – | –
COc1c(N2CC(C)OC(C)C2)c(F)c([N+](=O)[O-])c2c(=O)c(C(=O)O)cn(C3CC3)c12 (centres undefined) | 0.89 (≈ 0.388 µg/mL) | 1.79 (≈ 0.779 µg/mL) | 144 | IC50 [3]: 115 µM; Activity (Mus musculus [4]): Non-toxic; Activity (Mus musculus [5]): 0.34 mm; Activity (Mus musculus [6]): 0.29 mm; Activity (Mus musculus [7]): Non-toxic; Activity (Mus musculus [8]): 0.35 mm; Activity (Mus musculus [9]): 0.33 mm; Activity (Mus musculus [10]): Non-toxic; Activity (Mus musculus [11]): Non-toxic; Activity (Mus musculus [12]): 0.36 mm
COc1c(N2CCC(N3CCCCC3)CC2)c(F)c([N+](=O)[O-])c2c(=O)c(C(=O)O)cn(C3CC3)c12 | 6.41 (≈ 3.13 µg/mL) | 12.8 (≈ 6.25 µg/mL) | – | –
COc1c(N2CCC3(CC2)OCCO3)c(F)c([N+](=O)[O-])c2c(=O)c(C(=O)O)cn(C3CC3)c12 | 0.84 (≈ 0.389 µg/mL) | 6.75 (≈ 3.13 µg/mL) | 135 | –
COc1c(N2CCSCC2)c(F)c([N+](=O)[O-])c2c(=O)c(C(=O)O)cn(C3CC3)c12 | 1.84 (≈ 0.779 µg/mL) | 3.68 (≈ 1.56 µg/mL) | 148 | IC50 [3]: > 118 µM
COc1c(N2CCn3cc(C(=O)O)nc3C2)c(F)cc2c(=O)c(C(=O)O)cn(C3CC3)c12 | 3.53 (≈ 1.56 µg/mL) | 7.08 (≈ 3.13 µg/mL) | 141 | –
COc1c(N2CCN(Cc3ccc4c(c3)OCO4)CC2)c(F)c([N+](=O)[O-])c2c(=O)c(C(=O)O)cn(C3CC3)c12 | 0.35 (≈ 0.189 µg/mL) | 1.44 (≈ 0.778 µg/mL) | 116 | Activity (Mus musculus [4]): Non-toxic; Activity (Mus musculus [5]): 0.33 mm; Activity (Mus musculus [6]): 0.27 mm; Activity (Mus musculus [8]): 0.28 mm; Activity (Mus musculus [9]): 0.31 mm; Activity (Mus musculus [13]): Non-toxic; Activity (Mus musculus [12]): 0.3 mm
COc1c(N2CCNC(C)C2)c(F)cc2c(=O)c(C(=O)O)cn(C3CC3)c12 (centres undefined) [GATIFLOXACIN] | 1.04 (≈ 0.39 µg/mL) | 2.08 (≈ 0.781 µg/mL) | > 155 | Activity [14]: 6.92; Activity [15]: 6.02
NNC(=O)c1ccncc1 [ISONIAZID] | 0.36 (≈ 0.0494 µg/mL) | 45.6 (≈ 6.25 µg/mL) | > 456 | Activity [16]: 4.71; Activity [17]: 5.86
CCn1cc(C(=O)O)c(=O)c2cc(F)c(N3CCNC(C)C3)c(F)c21 (centres undefined) [LOMEFLOXACIN] | – | – | – | Activity (Mus musculus [4]): Toxic; Activity (Mus musculus [5]): 0.64 mm; Activity (Mus musculus [6]): 0.4 mm; Activity (Mus musculus [7]): Toxic; Activity (Mus musculus [8]): 0.48 mm; Activity (Mus musculus [9]): 0.6 mm; Activity (Mus musculus [10]): Toxic; Activity (Mus musculus [13]): Toxic; Activity (Mus musculus [11]): Toxic; Activity (Mus musculus [12]): 0.53 mm

From ChEMBL document CHEMBL1144027, “Synthesis and antimycobacterial evaluation of newer 1-cyclopropyl-1,4-dihydro-6-fluoro-7-(substituted secondary amino)-8-methoxy-5-(sub)-4-oxoquinoline-3-carboxylic acids” (Bioorg Med Chem, 2008)
